Values after ≈ are worked out from the molar mass of the structure shown.
Columns and labels:
[1] = system: Mycobacterium tuberculosis; assay: Antituberculosis activity against Mycobacterium tuberculosis H37Rv ATCC 27294 after 5 days; assay type: functional; details: H37Rv ATCC 27294, 120 h
Cytochrome P450 3A4 = Cytochrome P450 3A4 (Homo sapiens, UniProt P08684); assay: Inhibition of CYP3A4 (unknown origin); assay type: ADME
Cytochrome P450 2D6 = Cytochrome P450 2D6 (Homo sapiens, UniProt P10635); assay: Inhibition of CYP2D6 (unknown origin); assay type: ADME
Cytochrome P450 2C9 = Cytochrome P450 2C9 (Homo sapiens, UniProt P11712); assay: Inhibition of CYP2C9 (unknown origin); assay type: ADME
[2] = Intrinsic clearance in rat liver microsomes; assay type: ADME; details: read-out: CLH
In short: (§1)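 Compound depletion in human, mouse or rat liver microsomes, quantified by LC/MS/MS. In vitro half-life and hepatic extraction ratio measured, and metabolic clearance predicted from these.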

[3] = Intrinsic clearance in human liver microsomes; assay type: ADME; details: read-out: CLH; in short: as §1
[4] = Intrinsic clearance in mouse liver microsomes; assay type: ADME; details: read-out: CLH; in short: as §1
[5] = Solubility of the compound at pH 6.8 after 24 hrs by shake flask method; assay type: physicochemical; details: buffer
In short: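 High-throughput equilibrium shake-flask method. DMSO stock evaporated in filter vials, aqueous buffer added, shaken 24 h on an orbital shaker, then filtered with 30 min further shaking. Filtrate analysed by HPLC.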

[6] = Cytotoxicity against human HepG2 cells; assay type: cell-based
[7] = Inhibition of Mycobacterium tuberculosis InhA
[8] = Volume of distribution at steady state in mouse at 5 mg/kg, iv; assay type: ADME, organism-based; details: in vivo, read-out: Vdss
In short: (§2)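 Mice dosed i.v. at 5 mg/kg (1 mg/mL in 20% 1,2-propanediol, 10% solutol HS15, pH 7.0 buffer). Plasma sampled at 0.02, 0.25, 0.75, 1.5, 3, 8 and 24 h, three mice per time point. Analysed by LC/MS/MS with warfarin as internal standard. Noncompartmental analysis of mean concentration–time profiles.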

[9] = Terminal half life in mouse at 5 mg/kg, iv; assay type: ADME, organism-based; details: in vivo, read-out: beta t1/2 (converted); in short: as §2
[10] = Cmax in mouse at 50 mg/kg, po; assay type: ADME, organism-based; parameters: dose 50 mg/kg, route oral; details: in vivo
Mus musculus [11] = assay: AUC in mouse at 50 mg/kg, po; assay type: ADME, organism-based; details: in vivo
[12] = Tmax in mouse at 50 mg/kg, po; assay type: ADME, organism-based; details: in vivo
Mus musculus [13] = assay: Oral bioavailability in mouse at 50 mg/kg; assay type: ADME, organism-based; details: in vivo
[14] = system: Mycobacterium tuberculosis; assay: Antituberculosis activity against Mycobacterium tuberculosis H37Rv infected in mouse assessed as log reduction of CFU in lung at 150 mg/kg qd for 7 days in a week for 3 weeks; assay type: functional
In short: (§3)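 Acute model: mice infected intranasally day 0 with 10³ H37Rv bacilli; oral dosing began one week post-infection, daily 7 days/week (3 or 4 weeks). Oral vehicle was 0.5% Tween 80/0.5% methyl cellulose for the 3-week study and MEPC (Capmul MCM/Cremophor-RH40/ethanol/pH 6.8 phosphate buffer) for the 4-week study. Lungs homogenized, serial-dilution plated on 7H11 agar for CFU; ethambutol positive control.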

[15] = system: Mycobacterium tuberculosis; assay: Antituberculosis activity against Mycobacterium tuberculosis H37Rv infected in mouse assessed as log reduction of CFU in spleen at 30 mg/kg qd for 7 days in a week for 4 weeks; assay type: functional
In short: (§4)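 Mice infected intranasally with 10³ H37Rv bacilli on day 0; from one week post-infection dosed orally daily, 7 days/week for 4 weeks, in MEPC vehicle (Capmul MCM, Cremophor-RH40, ethanol, 50 mM phosphate pH 6.8). Bacterial load in spleen estimated as log CFU by serial-dilution plating on 7H11 agar; ethambutol positive control.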

[16] = system: Mycobacterium tuberculosis; assay: Antituberculosis activity against Mycobacterium tuberculosis H37Rv infected in mouse assessed as log reduction of CFU in spleen at 100 mg/kg qd for 7 days in a week for 4 weeks; assay type: functional; in short: as §4
[17] = Plasma clearance in mouse at 5 mg/kg, iv; assay type: ADME, organism-based; in short: as §2
[18] = Cmax in mouse at 25 mg/kg, po; assay type: ADME, organism-based; parameters: dose 25 mg/kg, route oral; details: in vivo
In short: (§5)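 Plasma sampled at 0.08–24 h, three mice per time point. Plasma extracted with acetonitrile/methanol/acetic acid and quantified by LC/MS/MS (LLOQ 1–3 ng/mL).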

[19] = AUC in mouse at 25 mg/kg, po; assay type: ADME, organism-based; details: in vivo; in short: as §5
[20] = Tmax in mouse at 25 mg/kg, po; assay type: ADME, organism-based; details: in vivo; in short: as §5
[21] = Oral bioavailability in mouse at 25 mg/kg; assay type: ADME, organism-based; details: in vivo
[22] = system: Mycobacterium tuberculosis; assay: Antituberculosis activity against Mycobacterium tuberculosis H37Rv infected in mouse assessed as log reduction of CFU in lung at 30 mg/kg qd for 7 days in a week for 4 weeks; assay type: functional; in short: as §3
[23] = system: Mycobacterium tuberculosis; assay: Antituberculosis activity against Mycobacterium tuberculosis H37Rv infected in mouse assessed as log reduction of CFU in lung at 100 mg/kg qd for 7 days in a week for 4 weeks; assay type: functional; in short: as §3

Sequence of Cytochrome P450 3A4 (P08684 whole entry): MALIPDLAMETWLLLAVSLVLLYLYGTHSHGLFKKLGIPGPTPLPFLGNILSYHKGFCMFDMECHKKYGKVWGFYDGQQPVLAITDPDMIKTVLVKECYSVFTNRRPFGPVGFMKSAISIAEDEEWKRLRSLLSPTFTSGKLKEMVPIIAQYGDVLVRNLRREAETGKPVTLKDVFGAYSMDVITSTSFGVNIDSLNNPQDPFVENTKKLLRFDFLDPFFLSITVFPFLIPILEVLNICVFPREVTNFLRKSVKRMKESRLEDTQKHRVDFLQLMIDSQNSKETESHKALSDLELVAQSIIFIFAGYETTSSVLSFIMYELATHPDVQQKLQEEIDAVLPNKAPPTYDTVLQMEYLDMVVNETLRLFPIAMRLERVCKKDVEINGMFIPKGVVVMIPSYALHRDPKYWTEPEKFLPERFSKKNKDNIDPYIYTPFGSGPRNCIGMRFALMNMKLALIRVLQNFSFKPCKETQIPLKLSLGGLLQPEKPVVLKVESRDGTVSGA
Sequence of Cytochrome P450 2C9 (P11712 whole entry): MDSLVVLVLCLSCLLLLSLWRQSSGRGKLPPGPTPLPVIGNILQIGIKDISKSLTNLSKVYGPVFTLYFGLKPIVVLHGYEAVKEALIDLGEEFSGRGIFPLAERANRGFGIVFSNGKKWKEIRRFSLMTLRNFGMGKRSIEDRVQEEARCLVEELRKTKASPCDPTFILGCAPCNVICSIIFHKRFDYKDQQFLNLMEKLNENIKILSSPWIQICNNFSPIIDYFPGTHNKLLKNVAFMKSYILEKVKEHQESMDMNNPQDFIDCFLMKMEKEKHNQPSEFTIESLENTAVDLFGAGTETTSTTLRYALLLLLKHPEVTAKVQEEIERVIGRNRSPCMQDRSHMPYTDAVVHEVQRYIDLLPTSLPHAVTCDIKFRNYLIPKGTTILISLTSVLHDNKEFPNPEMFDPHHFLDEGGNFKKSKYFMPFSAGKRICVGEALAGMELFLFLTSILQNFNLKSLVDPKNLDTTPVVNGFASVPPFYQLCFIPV
Sequence of Cytochrome P450 2D6 (P10635 whole entry): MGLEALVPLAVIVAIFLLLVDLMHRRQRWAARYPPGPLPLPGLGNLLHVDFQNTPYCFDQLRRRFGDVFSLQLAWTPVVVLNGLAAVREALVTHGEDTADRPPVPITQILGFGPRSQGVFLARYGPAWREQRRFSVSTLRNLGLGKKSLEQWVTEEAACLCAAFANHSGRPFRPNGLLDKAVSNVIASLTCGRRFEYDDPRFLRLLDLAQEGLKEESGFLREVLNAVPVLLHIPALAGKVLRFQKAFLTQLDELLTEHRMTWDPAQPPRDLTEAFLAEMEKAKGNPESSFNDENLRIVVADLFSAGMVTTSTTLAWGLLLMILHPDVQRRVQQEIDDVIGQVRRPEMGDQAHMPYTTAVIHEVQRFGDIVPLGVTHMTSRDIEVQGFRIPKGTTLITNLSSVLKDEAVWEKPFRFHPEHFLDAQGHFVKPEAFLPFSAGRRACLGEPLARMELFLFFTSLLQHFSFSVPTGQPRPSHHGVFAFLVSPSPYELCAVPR

SMILES: Oc1nc2ccccc2c(O)c1-c1ccccc1
- MIC50 [1]: 13.2 µM (≈ 3.13 µg/mL)

SMILES: CC(C)Cc1cc(O)c(-c2ccccc2)c(=O)[nH]1
- IC50 (Cytochrome P450 3A4): > 20 µM
- IC50 (Cytochrome P450 2D6): > 20 µM
- IC50 (Cytochrome P450 2C9): > 20 µM
- microsomal CLint [2]: 3.4 µL/min/mg
- microsomal CLint [3]: 20 µL/min/mg
- microsomal CLint [4]: 22 µL/min/mg
- MIC50 [1]: 1.54 µM (≈ 0.375 µg/mL)
- solubility thermodynamic at 24 h [5]: 550 µM (≈ 134 µg/mL)
- CC50 [6]: > 20 µM
- IC50 [7]: 9.6 µM
- Vd [8]: 0.46 L/kg
- half-life [9]: 1.21 h
- Cmax [10]: 13.2 µM
- AUC (Mus musculus [11]): 27.18 µM·h
- Tmax [12]: 0.5 h
- F (Mus musculus [13]): 55%
- Activity [14]: 0.95 log10CFU

SMILES: CC1(C)CCC(Cc2cc(O)c(-c3ccccc3)c(=O)[nH]2)CC1
- Activity [15]: 2.5 log10CFU
- Activity [16]: 2.8 log10CFU
- microsomal CLint [3]: 59 µL/min/mg
- microsomal CLint [4]: 45 µL/min/mg
- MIC50 [1]: 0.05 µM (≈ 0.0156 µg/mL)
- solubility thermodynamic at 24 h [5]: 25 µM (≈ 7.79 µg/mL)
- CC50 [6]: > 20 µM
- IC50 [7]: 0.57 µM
- Vd [8]: 0.54 L/kg
- clearance [17]: 13.6 mL/min/kg
- half-life [9]: 1.13 h
- Cmax [18]: 13.7 µM
- AUC [19]: 65.8 µM·h
- Tmax [20]: 6 h
- bioavailability [21]: 66%
- Activity [22]: 1 log10CFU
- Activity [23]: 1.92 log10CFU

SMILES: CC(C)Cc1nc(O)c(-c2ccccc2)c(=O)[nH]1
- MIC50 [1]: > 20 µM

SMILES: COc1nc(CC(C)C)cc(O)c1-c1ccccc1
- MIC50 [1]: > 20 µM

SMILES: CC(C)Cc1cc(O)c(-c2ccccc2)c(=O)n1C
- MIC50 [1]: 8.1 µM (≈ 2.08 µg/mL)

SMILES: O=c1[nH]c(CC2CCC2)cc(O)c1-c1ccccc1
- MIC50 [1]: 1.19 µM (≈ 0.304 µg/mL)
- solubility thermodynamic at 24 h [5]: 280 µM (≈ 71.5 µg/mL)

SMILES: CC(C)Cc1cc(NCc2ccccc2)c(-c2ccccc2)c(=O)[nH]1
- MIC50 [1]: > 20 µM

SMILES: COc1ccc(-c2c(O)cc(CC(C)C)[nH]c2=O)cc1
- MIC50 [1]: > 20 µM

SMILES: CC(C)CCc1cc(O)c(-c2ccccc2)c(=O)[nH]1
- MIC50 [1]: 1.51 µM (≈ 0.389 µg/mL)
- solubility thermodynamic at 24 h [5]: 128 µM (≈ 32.9 µg/mL)

SMILES: O=c1[nH]c(Cc2ccncc2)cc(O)c1-c1ccccc1
- MIC50 [1]: 6.8 µM (≈ 1.89 µg/mL)
- solubility thermodynamic at 24 h [5]: > 1000 µM

SMILES: CC(C)Cc1cc(O)c(-c2ccccc2)c(=O)n1Cc1ccccc1
- MIC50 [1]: > 20 µM

SMILES: CC(C)Cc1cc(O)c(-c2ccc(Cl)cc2)c(=O)[nH]1
- MIC50 [1]: > 20 µM

SMILES: CC(C)Cc1cc(O)c(-c2cccc(Cl)c2)c(=O)[nH]1
- MIC50 [1]: 2.67 µM (≈ 0.742 µg/mL)

SMILES: CC(C)Cc1cc(O)c(-c2ccccc2Cl)c(=O)[nH]1
- MIC50 [1]: 3.32 µM (≈ 0.922 µg/mL)

SMILES: CC(C)Cc1ccc(-c2ccccc2)c(=O)[nH]1
- MIC50 [1]: > 20 µM

SMILES: CC(C)Cc1cc(N)c(-c2ccccc2)c(=O)[nH]1
- MIC50 [1]: > 20 µM

SMILES: O=c1[nH]c(CC2CC2)cc(O)c1-c1ccccc1
- MIC50 [1]: 4.53 µM (≈ 1.09 µg/mL)
- solubility thermodynamic at 24 h [5]: 891 µM (≈ 215 µg/mL)

SMILES: CC(C)Cc1cc(O)c(-c2ccc(F)cc2)c(=O)[nH]1
- MIC50 [1]: 6.75 µM (≈ 1.76 µg/mL)

SMILES: Cc1cc(O)c(-c2ccccc2)c(=O)[nH]1
- MIC50 [1]: > 20 µM
- solubility thermodynamic at 24 h [5]: > 1000 µM

SMILES: CC(C)Cc1cc(NS(C)(=O)=O)c(-c2ccccc2)c(=O)[nH]1
- MIC50 [1]: > 20 µM

SMILES: CC(C)Cc1cc(O)c(-c2ccccn2)c(=O)[nH]1
- MIC50 [1]: > 20 µM

SMILES: CC(C)Cc1cc(O)c(-c2ccccc2)c(=O)n1C(C)C
- MIC50 [1]: > 20 µM

SMILES: O=c1[nH]c(CC2CCOCC2)cc(O)c1-c1ccccc1
- MIC50 [1]: 10.1 µM (≈ 2.88 µg/mL)
- solubility thermodynamic at 24 h [5]: > 1000 µM

SMILES: CC(C)Cc1cc(O)c(-c2cccnc2)c(=O)[nH]1
- MIC50 [1]: > 20 µM

SMILES: O=c1[nH]c(CC2CCCC2)cc(O)c1-c1ccccc1
- MIC50 [1]: 0.92 µM (≈ 0.248 µg/mL)
- solubility thermodynamic at 24 h [5]: 144 µM (≈ 38.8 µg/mL)

SMILES: CC(C)Cc1cc(O)c(-c2ccncc2)c(=O)[nH]1
- MIC50 [1]: > 20 µM

SMILES: CN(C)Cc1cc(O)c(-c2ccccc2)c(=O)[nH]1
- MIC50 [1]: > 20 µM
- solubility thermodynamic at 24 h [5]: 671 µM (≈ 164 µg/mL)

SMILES: O=c1[nH]c(Cc2ccccc2)cc(O)c1-c1ccccc1
- MIC50 [1]: 1.4 µM (≈ 0.388 µg/mL)
- solubility thermodynamic at 24 h [5]: 40 µM (≈ 11.1 µg/mL)

SMILES: O=c1[nH]c(CC2CCC(F)(F)CC2)cc(O)c1-c1ccccc1
- MIC50 [1]: 1.32 µM (≈ 0.422 µg/mL)
- solubility thermodynamic at 24 h [5]: 104 µM (≈ 33.2 µg/mL)

SMILES: CC(C)Cc1cc(O)c(-c2ccccc2F)c(=O)[nH]1
- MIC50 [1]: 6.31 µM (≈ 1.65 µg/mL)

SMILES: CC(C)Cc1cc(O)c(Cc2ccccc2)c(=O)[nH]1
- MIC50 [1]: > 20 µM

SMILES: COc1ccccc1-c1c(O)cc(CC(C)C)[nH]c1=O
- MIC50 [1]: > 20 µM

SMILES: COc1cccc(-c2c(O)cc(CC(C)C)[nH]c2=O)c1
- MIC50 [1]: > 20 µM

SMILES: CC(C)Cc1cc(O)c(C2CCCCC2)c(=O)[nH]1
- MIC50 [1]: > 20 µM

SMILES: COc1cc(CC(C)C)[nH]c(=O)c1-c1ccccc1
- MIC50 [1]: > 20 µM

SMILES: CC(C)Cc1cc(O)c(-c2cccc(F)c2)c(=O)[nH]1
- MIC50 [1]: 2.69 µM (≈ 0.703 µg/mL)

SMILES: CC(C)Cc1cc(O)c(-c2ccccc2)c(=O)o1
- MIC50 [1]: 13.8 µM (≈ 3.37 µg/mL)

SMILES: O=c1[nH]c(CC2CCCCC2)cc(O)c1-c1ccccc1
- MIC50 [1]: 0.16 µM (≈ 0.0453 µg/mL)
- solubility thermodynamic at 24 h [5]: 24 µM (≈ 6.8 µg/mL)

SMILES: COc1nc2ccc(Br)cc2cc1[C@@H](c1ccccc1)[C@@](O)(CCN(C)C)c1cccc2ccccc12 [BEDAQUILINE]
- MIC50 [1]: 0.05 µM (≈ 0.0278 µg/mL)

SMILES: NNC(=O)c1ccncc1 [ISONIAZID]
- MIC50 [1]: 0.33 µM (≈ 0.0453 µg/mL)

SMILES: O=[N+]([O-])c1cn2c(n1)OC[C@@H](OCc1ccc(OC(F)(F)F)cc1)C2 [PRETOMANID]
- MIC50 [1]: 0.4 µM (≈ 0.144 µg/mL)

From ChEMBL document CHEMBL3739268, “Structure activity relationships of 4-hydroxy-2-pyridones: A novel class of antituberculosis agents” (Eur J Med Chem, 2015)
